Experimental data: ChEMBL document CHEMBL1629563, “Pharmacokinetic and safety evaluation of BILR 355, a second-generation nonnucleoside reverse transcriptase inhibitor, in healthy volunteers” (Antimicrob Agents Chemother, 2008)

Tests used:
[1] = Drug excretion in healthy human urine assessed as unchanged drug at 100 mg, po administered as single dose by high-pressure liquid chromatography-tandem mass spectrometry/mass spectrometry method; type: ADME, organism-based; settings: read-out: Drug uptake
Outline: (§1)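 Urine was collected by weight after one oral dose of BILR 355 in PEG solution in fasted healthy males. Intervals were predose blank, 0-6, 6-24 and 24-72 h, with the bladder voided before each. Aliquots were stored at −20°C and assayed by LC-MS/MS. fe = amount of unchanged drug excreted (Ae) as a percentage of the administered dose.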

[2] = Apparent volume of distribution at steady state in healthy human at 12.5 mg, po administered as single dose; type: ADME, organism-based; settings: in vivo, read-out: Vss/F
Outline: (§2)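 Healthy male volunteers, six active plus two placebo per dose group, single oral dose in PEG solution with 200 ml water after overnight fast; breakfast 60 to 90 min post-dose. EDTA plasma sampled predose to 144 h. Assayed by validated LC-MS/MS after protein precipitation. Noncompartmental analysis, AUC by linear up/log down trapezoidal rule; Vss = CL/F·(MRTp.o. − 1/Ka).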

[3] = Renal clearance in healthy human at 12.5 mg, po administered as single dose by high-pressure liquid chromatography-tandem mass spectrometry/mass spectrometry method; type: ADME, organism-based, Kidney; settings: in vivo, read-out: CL_renal (converted)
[4] = AUC (0 to last) in healthy human at 5 mg, po administered as single dose coadministered with 100 mg of ritonavir; type: ADME, organism-based; parameters: dose 5 mg, time 0 - last, route oral; settings: plasma
Outline: (§3)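 Healthy male volunteers, fasted. Ritonavir 100 mg given 10 h before and again together with single oral BILR 355 in PEG solution. EDTA plasma sampled predose to 144 h. LC-MS/MS assay after protein precipitation. Noncompartmental analysis, AUC by linear up/log down trapezoidal rule; Vss = CL/F·(MRTp.o. − 1/Ka).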

Homo sapiens [5] = experiment: Toxicity in healthy human assessed as occurrence of palpitations at 50 mg, po administered as single dose relative to control; type: organism-based; settings: in vivo
[6] = Drug excretion in healthy human urine assessed as unchanged drug at 62.5 mg, po administered as single dose coadministered with 100 mg of ritonavir by high-pressure liquid chromatography-tandem mass spectrometry/mass spectrometry method; type: ADME, organism-based; settings: read-out: Drug uptake
Outline: (§4)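 Ritonavir 100 mg was given 10 h before and with one oral dose of BILR 355 in PEG solution. Urine was collected by weight as predose blank, then 0-6, 6-24 and 24-72 h, stored at −20°C and assayed by LC-MS/MS. fe = unchanged drug excreted (Ae) as a percentage of dose. Line 50: high-fat breakfast 30 min before dosing.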

[7] = AUC (0 to infinity) in healthy human at 12.5 mg, po administered as single dose coadministered with 100 mg of ritonavir; type: ADME, organism-based; parameters: dose 12.5 mg, route oral, time infinity; settings: plasma; outline: as §3
[8] = Mean residence time in healthy human at 25 mg, po administered as single dose; type: ADME, organism-based; settings: in vivo
[9] = Apparent volume of distribution at steady state in healthy human at 50 mg, po administered as single dose; type: ADME, organism-based; settings: in vivo, read-out: Vss/F
Outline: (§5)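 Single fasting oral dose of BILR 355 in PEG solution with 200 ml tap water, given to healthy males. Standard breakfast came 60-90 min after the dose. EDTA plasma was sampled predose to 144 h, stored below −18°C and assayed by LC-MS/MS after protein precipitation. Noncompartmental analysis gave Vz/F. Vss/F = CL/F·(MRTp.o. − 1/Ka), with Ka from compartmental modelling.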

[10] = Apparent volume of distribution in terminal phase in healthy human at 100 mg, po administered as single dose; type: ADME, organism-based; settings: in vivo, read-out: Vz/F; outline: as §5
Homo sapiens [11] = experiment: Toxicity in healthy human assessed as occurrence of frequent bowel movements at 50 mg, po administered as single dose relative to control; type: organism-based; settings: in vivo
[12] = AUC (0 to last) in healthy human at 75 mg, po administered as single dose; type: ADME, organism-based; parameters: dose 75 mg, time 0 - last, route oral; settings: plasma; outline: as §2
[13] = Apparent volume of distribution in terminal phase in healthy human at 62.5 mg, po administered as single dose coadministered with 100 mg of ritonavir; type: ADME, organism-based; settings: in vivo, read-out: Vz/F
Outline: (§6)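 Healthy male volunteers, fasted overnight, got one oral dose of BILR 355 in PEG solution with 200 ml water. Ritonavir 100 mg was given 10 h before and again with the dose. Plasma was sampled (EDTA) from predose to 144 h and assayed by validated LC-MS/MS. Cmax and Vz/F came from noncompartmental analysis. Vss/F = CL/F·(MRTp.o. − 1/Ka), with Ka from compartmental modelling.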

[14] = AUC (0 to infinity) in healthy human at 25 mg, po administered as single dose coadministered with 100 mg of ritonavir; type: ADME, organism-based; parameters: dose 25 mg, route oral, time infinity; settings: plasma; outline: as §3
Homo sapiens [15] = experiment: Ratio of AUC (0 to infinity) in human at 50 mg, po in presence of 100 mg of ritonavir to AUC (0 to infinity) in human at 50 mg, po; type: ADME, organism-based; settings: in vivo
[16] = Apparent oral clearance in healthy human at 12.5 mg, po administered as single dose coadministered with 100 mg of ritonavir; type: ADME, organism-based; settings: in vivo; outline: as §3
Homo sapiens [17] = experiment: Toxicity in healthy human assessed as occurrence of abdominal pain at 12.5 mg, po administered as single dose relative to control; type: organism-based, Abdomen; settings: in vivo
Homo sapiens [18] = experiment: Toxicity in healthy human assessed as occurrence of fatigue at 12.5 mg, po administered as single dose coadministered with 100 mg of ritonavir; type: organism-based; settings: in vivo
[19] = Apparent oral clearance in healthy human at 37.5 mg, po administered as single dose coadministered with 100 mg of ritonavir; type: ADME, organism-based; settings: in vivo; outline: as §3
[20] = Renal clearance in healthy human at 5 mg, po administered as single dose coadministered with 100 mg of ritonavir by high-pressure liquid chromatography-tandem mass spectrometry/mass spectrometry method; type: ADME, organism-based, Kidney; settings: in vivo, read-out: CL_renal (converted)
Homo sapiens [21] = experiment: Toxicity in healthy human assessed as occurrence of maculopapular rash at 62.5 mg, po administered as single dose coadministered with 100 mg of ritonavir; type: organism-based; settings: in vivo
Homo sapiens [22] = experiment: Toxicity in healthy human assessed as occurrence of headache at 12.5 mg, po administered as single dose relative to control; type: organism-based; settings: in vivo
[23] = Drug excretion in healthy human urine assessed as unchanged drug at 50 mg, po administered as single dose by high-pressure liquid chromatography-tandem mass spectrometry/mass spectrometry method; type: ADME, organism-based; settings: read-out: Drug uptake; outline: as §1
Homo sapiens [24] = experiment: Ratio of AUC (0 to infinity) in human at 12.5 mg, po in presence of 100 mg of ritonavir to AUC (0 to infinity) in human at 12.5 mg, po; type: ADME, organism-based; settings: in vivo
[25] = AUC (0 to last) in healthy human at 5 mg, po administered as single dose; type: ADME, organism-based; parameters: dose 5 mg, time 0 - last, route oral; settings: plasma; outline: as §2
Homo sapiens [26] = experiment: Toxicity in high fat fed healthy human assessed as occurrence of maculopapular rash at 50 mg, po administered as single dose coadministered with 100 mg of ritonavir; type: organism-based; settings: in vivo
[27] = Drug excretion in healthy human urine assessed as unchanged drug in high fat fed healthy human at 50 mg, po administered as single dose coadministered with 100 mg of ritonavir by high-pressure liquid chromatography-tandem mass spectrometry/mass spectrometry method; type: ADME, organism-based; settings: read-out: Drug uptake; outline: as §4
[28] = Apparent volume of distribution in terminal phase in healthy human at 37.5 mg, po administered as single dose coadministered with 100 mg of ritonavir; type: ADME, organism-based; settings: in vivo, read-out: Vz/F; outline: as §6
[29] = Apparent volume of distribution in terminal phase in healthy human at 75 mg, po administered as single dose coadministered with 100 mg of ritonavir; type: ADME, organism-based; settings: in vivo, read-out: Vz/F; outline: as §6

dose excreted [1]: 0.816%
Vd/F [2]: 1460 L
CL renal [3]: 6.85 mL/min
AUC(0-t) [4]: 615 ng·h/mL
dose excreted [6]: 5.05%
AUC(0-inf) [7]: 1960 ng·h/mL
MRT [8]: 4.52 h
Vd/F [9]: 390 L
Vd/F [10]: 213 L
AUC(0-t) [12]: 763 ng·h/mL
Vd/F [13]: 118 L
AUC(0-inf) [14]: 4340 ng·h/mL
Ratio (Homo sapiens [15]): 15.5
CL/F [16]: 112 mL/min
CL/F [19]: 109 mL/min
CL renal [20]: 6.03 mL/min
dose excreted [23]: 0.485%
Ratio (Homo sapiens [24]): 31
AUC(0-t) [25]: 13.6 ng·h/mL
dose excreted [27]: 4.62%
Vd/F [28]: 104 L
Vd/F [29]: 108 L
SMILES: CCN1c2ncc(CCOc3cc[n+]([O-])c4ccccc34)cc2C(=O)N(C)c2cccnc21 [BILR 355]
Activity (Homo sapiens [5]): 0%
Activity (Homo sapiens [11]): 0%
Activity (Homo sapiens [17]): 0%
Activity (Homo sapiens [18]): 0%
Activity (Homo sapiens [21]): 0%
Activity (Homo sapiens [22]): 0%
Activity (Homo sapiens [26]): 0%
